Experimental data taken from ChEMBL document CHEMBL1152865, “Synthesis and antimycobacterial activities of novel 6-nitroquinolone-3-carboxylic acids” (Eur J Med Chem, 2009).
In brackets after ≈: the same amount, converted by molar mass.

What was measured:
[1] = tested on: Mycobacterium tuberculosis; assay: Antibacterial activity against Mycobacterium tuberculosis H37Rv by agar dilution method; type: functional
Outline: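 Agar dilution in Middlebrook 7H11 agar supplemented with OADC, following an approach similar to NCCLS guidance. MIC determined in duplicate.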

[2] = tested on: Mycolicibacterium smegmatis; assay: Antibacterial activity against Mycobacterium smegmatis ATCC 14468 by agar dilution method; type: functional
Outline: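 Agar dilution on Middlebrook 7H11 agar with OADC supplement, following an NCCLS-type procedure; MIC read in duplicate.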

[3] = Inhibition of Mycobacterium smegmatis DNA gyrase assessed as inhibition of relaxed circular pUC18 supercoiling activity by agarose gel electrophoresis; parameters: species or system Mycolicibacterium smegmatis
Outline: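 Gyrase purified from M. smegmatis, pre-incubated with compound in DMSO. Then 400 ng relaxed pUC18 added in 35 mM Tris-HCl pH 7.5, 5 mM MgCl2, 25 mM potassium glutamate, 2 mM spermidine, 2 mM ATP, BSA, yeast tRNA and 5% glycerol. Incubated 30 min at 37 °C; read-out by agarose gel electrophoresis. Ciprofloxacin and 5% DMSO reactions run as controls.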

[4] = Cytotoxicity against african green monkey Vero cells after 72 hrs by MTT assay; type: cell-based; conditions: chlorocebus sabaeus
Outline: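 Cells exposed to compound for 72 h; viability from cellular MTT conversion to formazan; CC50 derived.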

[5] = tested on: Mus musculus; assay: Phototoxicity in Swiss albino mouse assessed as ear thickness at 140 mg/kg, po measured after 4 hrs of 18 J/cm'2 UV light irradiation; type: organism-based; parameters: dose 140 mg/kg, route oral; conditions: in vivo
Outline: (§1)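 Female Swiss albino mice about 2 months old, 20-25 g, fasted at least 18 h, six per group. Single oral gavage of 140 mg/kg; vehicle 0.5% aqueous sodium carboxymethylcellulose at 10 ml/kg; lomefloxacin HCl 140 mg/kg as positive control. UVA for 4 h (about 18 J/cm²) from dosing. Both ears scored for erythema, edema and thickness pre-dose, at 4 h, and at about 24, 48, 72 and 96 h.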

[6] = tested on: Mus musculus; assay: Phototoxicity in Swiss albino mouse exposed to 4 hrs of 18 J/cm'2 UV light irradiation assessed as erythema at 140 mg/kg, po; type: organism-based; parameters: dose 140 mg/kg, route oral; conditions: in vivo; outline: as §1
[7] = tested on: Mus musculus; assay: Phototoxicity in Swiss albino mouse exposed to 4 hrs of 18 J/cm'2 UV light irradiation assessed as ear thickness at 140 mg/kg, po after 96 hrs; type: organism-based; parameters: dose 140 mg/kg, route oral; conditions: in vivo; outline: as §1
[8] = tested on: Mus musculus; assay: Phototoxicity in Swiss albino mouse exposed to 4 hrs of 18 J/cm'2 UV light irradiation assessed as erythema at 140 mg/kg, po after 96 hrs; type: organism-based; parameters: dose 140 mg/kg, route oral; conditions: in vivo; outline: as §1
[9] = tested on: Mus musculus; assay: Phototoxicity in Swiss albino mouse exposed to 4 hrs of 18 J/cm'2 UV light irradiation assessed as ear thickness at 140 mg/kg, po after 24 hrs; type: organism-based; parameters: dose 140 mg/kg, route oral; conditions: in vivo; outline: as §1
[10] = tested on: Mus musculus; assay: Phototoxicity in Swiss albino mouse assessed as erythema at 140 mg/kg, po after 4 hrs of 18 J/cm'2 UV light irradiation; type: organism-based; parameters: dose 140 mg/kg, route oral; conditions: in vivo; outline: as §1
[11] = tested on: Mus musculus; assay: Phototoxicity in Swiss albino mouse exposed to 18 J/cm'2 UV light irradiation assessed as ear thickness at 140 mg/kg, po; type: organism-based; parameters: dose 140 mg/kg, route oral; conditions: in vivo; outline: as §1
[12] = tested on: Mus musculus; assay: Phototoxicity in Swiss albino mouse exposed to 4 hrs of 18 J/cm'2 UV light irradiation assessed as ear thickness at 140 mg/kg, po after 72 hrs; type: organism-based; parameters: dose 140 mg/kg, route oral; conditions: in vivo; outline: as §1
[13] = tested on: Mus musculus; assay: Phototoxicity in Swiss albino mouse exposed to 4 hrs of 18 J/cm'2 UV light irradiation assessed as erythema at 140 mg/kg, po after 48 hrs; type: organism-based; parameters: dose 140 mg/kg, route oral; conditions: in vivo; outline: as §1
[14] = tested on: Mus musculus; assay: Phototoxicity in Swiss albino mouse exposed to 4 hrs of 18 J/cm'2 UV light irradiation assessed as ear thickness at 140 mg/kg, po after 48 hrs; type: organism-based; parameters: dose 140 mg/kg, route oral; conditions: in vivo; outline: as §1
[15] = tested on: Mus musculus; assay: Phototoxicity in Swiss albino mouse exposed to 4 hrs of 18 J/cm'2 UV light irradiation assessed as erythema at 140 mg/kg, po after 24 hrs; type: organism-based; parameters: dose 140 mg/kg, route oral; conditions: in vivo; outline: as §1

SMILES | MIC [1] | MIC [2] | other results
O=C(O)c1cn(-c2ccc(F)cc2)c2cc(N3CCC(N4CCCCC4)CC3)c([N+](=O)[O-])cc2c1=O | 6.33 µM (≈ 3.13 µg/mL) | 25.3 µM (≈ 12.5 µg/mL) | –
O=C(O)c1cn(C2CC2)c2cc(N3CCC(n4c(=O)[nH]c5cc(Cl)ccc54)CC3)c([N+](=O)[O-])cc2c1=O | 1.49 µM (≈ 0.781 µg/mL) | 2.97 µM (≈ 1.56 µg/mL) | IC50 [3]: 20 µg/mL (≈ 38.2 µM)
CC(C)(C)n1cc(C(=O)O)c(=O)c2cc([N+](=O)[O-])c(N3CCN(C(=O)c4ccco4)CC3)cc21 | 6.68 µM (≈ 3.13 µg/mL) | 13.3 µM (≈ 6.25 µg/mL) | IC50 [3]: 30 µg/mL (≈ 64 µM)
O=C(O)c1cn(-c2ccc(F)cc2)c2cc(N3CCC(n4c(=O)[nH]c5cc(Cl)ccc54)CC3)c([N+](=O)[O-])cc2c1=O | 5.42 µM (≈ 3.13 µg/mL) | 43.3 µM (≈ 25 µg/mL) | –
CC(C)(C)n1cc(C(=O)O)c(=O)c2cc([N+](=O)[O-])c(N3CCN(C(=O)C4COc5ccccc5O4)CC3)cc21 (stereo not drawn) | 5.83 µM (≈ 3.13 µg/mL) | 23.3 µM (≈ 12.5 µg/mL) | –
CN1CCN(c2cc3c(cc2[N+](=O)[O-])c(=O)c(C(=O)O)cn3-c2ccc(F)cc2)CC1c1ccccc1 (stereo not drawn) | 6.23 µM (≈ 3.13 µg/mL) | 24.9 µM (≈ 12.5 µg/mL) | –
CC(C)(C)n1cc(C(=O)O)c(=O)c2cc([N+](=O)[O-])c(N3CCn4cc(C(=O)O)nc4C3)cc21 | 6.87 µM (≈ 3.13 µg/mL) | 54.9 µM (≈ 25 µg/mL) | –
CC(C)(C)n1cc(C(=O)O)c(=O)c2cc([N+](=O)[O-])c(N3CCN(Cc4ccc5c(c4)OCO5)CC3)cc21 | 3.07 µM (≈ 1.56 µg/mL) | 24.6 µM (≈ 12.5 µg/mL) | –
O=C(O)c1cn(C2CC2)c2cc(N3CCN(C(c4ccccc4)c4ccc(Cl)cc4)CC3)c([N+](=O)[O-])cc2c1=O (stereo not drawn) | 5.59 µM (≈ 3.12 µg/mL) | 5.59 µM (≈ 3.12 µg/mL) | –
O=C(O)c1cn(-c2ccc(F)cc2)c2cc(N3CCC4(CC3)OCCO4)c([N+](=O)[O-])cc2c1=O | 6.67 µM (≈ 3.13 µg/mL) | 26.6 µM (≈ 12.5 µg/mL) | –
O=C(O)c1cn(C2CC2)c2cc(N3CCN(C(=O)C4COc5ccccc5O4)CC3)c([N+](=O)[O-])cc2c1=O (stereo not drawn) | 2.99 µM (≈ 1.56 µg/mL) | 12 µM (≈ 6.25 µg/mL) | –
O=C(O)c1cn(C2CC2)c2cc(N3CCC4(CC3)OCCO4)c([N+](=O)[O-])cc2c1=O | 3.76 µM (≈ 1.56 µg/mL) | 15.1 µM (≈ 6.25 µg/mL) | –
COc1ccc(CC2C3=C(CCCC3)CCN2c2cc3c(cc2[N+](=O)[O-])c(=O)c(C(=O)O)cn3C2CC2)cc1 (stereo not drawn) | 3.04 µM (≈ 1.61 µg/mL) | 24.3 µM (≈ 12.9 µg/mL) | –
CC(C)(C)NC(=O)C1c2ccccc2CCN1c1cc2c(cc1[N+](=O)[O-])c(=O)c(C(=O)O)cn2-c1ccc(F)cc1 (stereo not drawn) | 5.6 µM (≈ 3.13 µg/mL) | 22.4 µM (≈ 12.5 µg/mL) | –
CC(C)(C)NC(=O)C1c2ccccc2CCN1c1cc2c(cc1[N+](=O)[O-])c(=O)c(C(=O)O)cn2C(C)(C)C (stereo not drawn) | 12 µM (≈ 6.25 µg/mL) | 24 µM (≈ 12.5 µg/mL) | –
Cc1onc(-c2c(F)cccc2F)c1C(=O)N1CCN(c2cc3c(cc2[N+](=O)[O-])c(=O)c(C(=O)O)cn3C2CC2)CC1 | 2.69 µM (≈ 1.56 µg/mL) | 10.8 µM (≈ 6.25 µg/mL) | –
CC(C)(C)n1cc(C(=O)O)c(=O)c2cc([N+](=O)[O-])c(N3CCC(n4c(=O)[nH]c5cc(Cl)ccc54)CC3)cc21 | 5.79 µM (≈ 3.13 µg/mL) | 23.1 µM (≈ 12.5 µg/mL) | –
O=C(O)c1cn(C2CC2)c2cc(N3CCN(C(=O)c4ccco4)CC3)c([N+](=O)[O-])cc2c1=O | 0.69 µM (≈ 0.312 µg/mL) | 1.39 µM (≈ 0.629 µg/mL) | IC50 [3]: 30 µg/mL (≈ 66.3 µM); CC50 at 72 h [4]: 111 µM
Cc1onc(-c2c(F)cccc2F)c1C(=O)N1CCN(c2cc3c(cc2[N+](=O)[O-])c(=O)c(C(=O)O)cn3-c2ccc(F)cc2)CC1 | 4.94 µM (≈ 3.13 µg/mL) | 19.7 µM (≈ 12.5 µg/mL) | –
O=C(O)c1cn(C2CC2)c2cc(N3CCC(N4CCCCC4)CC3)c([N+](=O)[O-])cc2c1=O | 0.43 µM (≈ 0.189 µg/mL) | 1.77 µM (≈ 0.78 µg/mL) | Activity [5]: 0.26 mm; Activity [6]: Non-toxic; Activity [7]: 0.28 mm; Activity [8]: Non-toxic; Activity [9]: 0.26 mm; IC50 [3]: 20 µg/mL (≈ 45.4 µM); Activity [10]: Non-toxic; Activity [11]: 0.24 mm; Activity [12]: 0.29 mm; Activity [13]: Non-toxic; CC50 at 72 h [4]: 142 µM; Activity [14]: 0.26 mm; Activity [15]: Non-toxic
CC(C)(C)n1cc(C(=O)O)c(=O)c2cc([N+](=O)[O-])c(N3CCC4(CC3)OCCO4)cc21 | 7.45 µM (≈ 3.21 µg/mL) | 29 µM (≈ 12.5 µg/mL) | –
CC(C)(C)n1cc(C(=O)O)c(=O)c2cc([N+](=O)[O-])c(N3CCSCC3)cc21 | 7.99 µM (≈ 3.13 µg/mL) | 31.9 µM (≈ 12.5 µg/mL) | –
O=C(O)c1cn(-c2ccc(F)cc2)c2cc(N3CCC(O)(c4ccc(Cl)cc4)CC3)c([N+](=O)[O-])cc2c1=O | 5.82 µM (≈ 3.13 µg/mL) | 23.2 µM (≈ 12.5 µg/mL) | –
